Source: PubChem BioAssay (Johns Hopkins Ion Channel Center)
hERG protect = shields human hERG channel from block by proarrhythmic agents. CHO-hERG, FluxOR thallium flux, dofetilide IC70 present. AID 1511. Q12809. activation (rescue from dofetilide block), less the hit threshold, % at 10 µM. 310,000 compounds, 0.51% hits;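 active means activation above the mean of controls blocked by dofetilide plus 5 SD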;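 further: thallium influx through hERG after potassium depolarization seen as dye fluorescence rise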
KCNK9 inh = human KCNK9 channel inhibition; Q9NPC2; HEK293 KCNK9, FluxOR thallium flux fluorescence; stronger effect = lower value; B-score at 10 µM; 310,000 compounds, 1.2% hits;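 active means ratio B-score over 3 SD below the library mean, with starting fluorescence within 5 SD of its mean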;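 further: negative B-score means less thallium flux so channel inhibition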
KCNQ1 block = inhibitors of human KCNQ1 potassium channel; CHO-K1 KCNQ1, FluxOR thallium flux fluorescence; stronger effect = higher value; B-score at 10 µM; 310,000 compounds, 1.3% hits; AID 2642;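 active means compounds whose thallium flux B-score, printed positive for inhibition, exceeds three library SD while starting fluorescence stays within three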;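 further: channel opened by potassium depolarization with thallium stimulus after 20 min compound exposure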
Target sequence (P51787 whole entry, looked up): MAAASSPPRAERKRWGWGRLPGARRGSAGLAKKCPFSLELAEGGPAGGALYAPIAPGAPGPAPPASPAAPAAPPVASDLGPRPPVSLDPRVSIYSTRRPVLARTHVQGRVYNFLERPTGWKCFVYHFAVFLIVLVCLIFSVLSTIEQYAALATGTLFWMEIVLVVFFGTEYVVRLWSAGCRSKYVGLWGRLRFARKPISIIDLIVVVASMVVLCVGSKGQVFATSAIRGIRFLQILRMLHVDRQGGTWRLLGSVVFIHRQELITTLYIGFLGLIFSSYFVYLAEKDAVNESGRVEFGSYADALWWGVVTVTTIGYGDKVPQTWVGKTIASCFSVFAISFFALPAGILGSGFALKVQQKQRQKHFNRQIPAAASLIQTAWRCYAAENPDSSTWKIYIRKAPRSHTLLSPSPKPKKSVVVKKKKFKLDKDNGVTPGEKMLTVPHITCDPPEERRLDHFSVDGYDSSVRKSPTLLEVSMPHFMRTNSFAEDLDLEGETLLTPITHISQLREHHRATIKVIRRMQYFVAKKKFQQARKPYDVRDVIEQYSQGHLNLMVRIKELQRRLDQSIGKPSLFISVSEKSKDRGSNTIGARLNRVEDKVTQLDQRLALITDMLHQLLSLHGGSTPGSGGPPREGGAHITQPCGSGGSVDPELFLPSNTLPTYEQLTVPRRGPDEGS
KCNQ1 pot = potentiators or activators of human KCNQ1 potassium channel. CHO-K1 KCNQ1, thallium flux FluxOR fluorescence; stronger effect = higher value. AID 2648. 310,000 compounds, 0.35% hits. P51787. B-score at 10 µM;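 active means fluorescence ratio B-score, a plate-corrected score, at least three library SD, with initial intensity B-score within 5 SD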
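Test system: CHO-K1 cells stably expressing KCNQ1 / Medium: assay buffer / Also added: depolarizing K+/Tl+ stimulus, K2SO4 and Tl2SO4 each 12.5 mM in 5x stock / Incubation: 90 min dye loading and 20 min compound exposure, both at room temperature / Signal: thallium influx via FluxOR fluorescence, kinetic imaging / Evaluation: B score of baseline-normalized fluorescence ratio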
Kir21 inh = Kir2.1 (mouse) channel inhibition; HEK293-Kir2.1, FluxOR thallium flux fluorescence; stronger effect = lower value; B-score at 10 µM; 310,000 compounds, 0.85% hits; AID 1672; P35561;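 active means fluorescence ratio B-score at or below minus 3 SD of library scores, with starting-brightness B-score within 2 SD, cut at about -4.2 in these data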;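 further: channel flux triggered by added potassium and thallium sulfate stimulus; B-score of peak minus minimum fluorescence over baseline after thallium stimulus; more negative B-score means stronger Kir2.1 block with less thallium influx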
KCNK3 block = human KCNK3 channel inhibition, primary screen; 340,000 compounds, 0.84% hits; AID 602410; B-score at 10 µM; CHO-KCNK3 thallium flux, FluxOR fluorescence; stronger effect = lower value; O14649;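 active means B-score under library mean minus 4 SD, starting fluorescence ratio at most library mean plus 5 SD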;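 further: more negative B-score means stronger inhibition of thallium flux through KCNK3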
Starred values were filed as active, the others as inactive; i = inactive; nt = no result shown. Rows were chosen to be rich in hits. Some 3.7% of all compounds tested hit in one or more screens of this group.

SMILES	hERG protect	KCNK9 inh	KCNQ1 block	KCNQ1 pot	Kir21 inh	KCNK3 block
Cc1ccc(NS(=O)(=O)c2ccc(OCC(=O)N3CCN(C)CC3)cc2)cc1	-15	i	i	i	0.63	i
COC(=O)C1=C(c2cccc(OCc3ccccc3)c2)C[C@@H]2CC[C@H]1N2C(=O)NCc1cc(C)oc1C(F)(F)F	nt	nt	nt	nt	nt	i
COc1ccc(-[n+]2c(-c3ccccc3)cc(-c3ccccc3)cc2-c2ccccc2)cc1	-30	-8.8*	6*	i	-7.5*	nt
CCOP(=S)(OCC)Oc1nc(Cl)c(Cl)cc1Cl	nt	nt	nt	nt	nt	-9.1*
CCC(C(=O)N1C[C@H]2C[C@@H](C1)c1cccc(=O)n1C2)c1ccccc1 (some centres undefined)	-4	i	i	i	-0.5	i
CCCCc1cc(=O)oc2cc(OCC(=O)N3C[C@H]4C[C@@H](C3)c3cccc(=O)n3C4)c(Cl)cc12	-8	i	i	i	-0.86	i
CC[n+]1c(/C=C/N(C)c2ccccc2)sc2ccc(Cl)cc21	-23	i	6*	i	0.38	i
COc1cc2c(ccc3c4cc(OC)c(OC)cc4c[n+](C)c23)cc1O	nt	nt	nt	nt	nt	i
CC1=CC(O)C(O)C2(C)C1CC1OC(=O)CC3C(C)C(O)C(=O)C2C13CO (centres undefined)	nt	nt	nt	nt	nt	i
C[n+]1c(-c2ccccc2)cc(-c2ccc(Cl)cc2)cc1-c1ccccc1	-23	i	i	i	-3.2	i
c1ccc(C[n+]2ccccc2)cc1	-7	i	7*	i	-1.1	i
COC(=O)C1C2c3ccccc3OC1(C)N=c1s/c(=C/c3cn(C)nc3C)c(=O)n12 (centres undefined)	0	i	i	i	-0.02	i
N[C@@H](Cn1oc(=O)[nH]c1=O)C(=O)O	-7	i	i	i	-0.14	i
CCOc1ccc(-n2c(O)c(N=Nc3ccc([N+](=O)[O-])cc3)c(=O)[nH]c2=O)cc1	-3	i	i	i	0	i
c1ccc(CNc2c3c(nc4ccccc24)CCC3)cc1	-27	i	i	i	-6.6*	i
CNc1cc(Cl)c2nonc2c1[N+](=O)[O-]	-24	i	10*	i	-6.6*	i
O=P(Oc1ccccc1)(Oc1ccccc1)c1ccccc1	-8	i	i	i	-5.9*	i
Cc1c(Cl)cccc1NC(=S)N1CC2CC(C1)c1cccc(=O)n1C2 (centres undefined)	-4	i	i	30*	1	i
Cc1ccccc1CN1CCN(Cc2ccccc2)CC1	-6	i	i	i	-4.7*	i
CC(NCc1ccccc1Cl)C(O)c1ccccc1 (centres undefined)	-6	i	i	i	-5.7*	i
O=C1Nc2ccccc2/C1=C/c1cnc[nH]1	-16	i	i	i	-2	i
COc1ccc(/C=C2/C(=O)NC(=S)N(C3CC3)C2=O)cc1CN1C(=O)c2ccccc2C1=O	nt	nt	nt	nt	nt	i
CC1(C)C(C(=O)N2CCN(c3ccc(Cl)cc3)CC2)C1(C)C	-7	i	i	i	1.3	i
CCc1c(-c2ccccc2)nc2ccccc2c1C(=O)N1CCC2(CC1)OCCO2	-1	i	i	i	0.36	i
Cc1cc(C=O)c(C)n1C(C)C	-4	i	i	i	-0.06	i
SMILES	hERG protect	KCNK9 inh	KCNQ1 block	KCNQ1 pot	Kir21 inh	KCNK3 block
CC(NCC#Cc1ccccc1)C(O)c1ccccc1 (centres undefined)	-14	i	i	i	-0.85	i
CCOc1cc(CNC(C)C(O)c2ccccc2)cc(Cl)c1OCC (centres undefined)	-8	i	i	i	-5.6*	i
COc1ccc(-c2nc3ccc(C(=O)N4CCC5(CC4)OCCO5)cc3nc2-c2ccc(OC)cc2)cc1	-7	i	6*	i	0.24	i
CCC(C)c1ccc(N2C(=O)NC(=O)/C(=C/c3cccn3CCOc3ccc(C)cc3)C2=O)cc1 (centres undefined)	-11	i	7*	i	-0.46	i
Cc1cccn2c(=O)c3c(nc12)N1CCC(Cc2ccccc2)CC1C1(C3)C(=O)N(C)C(=O)N(C)C1=O (centres undefined)	-11	-6.6*	i	i	1.1	i
CN(C)CC#CCn1c2ccccc2c2ccccc21	-7	i	i	i	-5.6*	i
Cc1cc(OCC(=O)N2CCC(C(N)=O)CC2)c2c3c(c(=O)oc2c1)CCCC3	-10	i	i	i	0.03	i
Brc1ccc2c(c1)C(OC1CN3CCC1CC3)c1ccccc1CS2 (centres undefined)	-17	i	i	i	-8.9*	i
Oc1ccc(C(=C(Cl)Cl)c2ccc(O)cc2)cc1	-20	i	6*	i	-5.6*	nt
CCc1cccc(CC)c1NC(=S)N1CC2CC(C1)c1cccc(=O)n1C2 (centres undefined)	-6	i	i	i	0.65	i
O=C(c1ccc(Cl)cc1)C1CCCN(Cc2cccc3ncccc23)C1 (centres undefined)	-27	i	i	i	-1.8	i
CN1C(=O)C(=Cc2ccc(OCC(=O)Nc3ccccc3)cc2)C(=O)N(C)C1=O	0	i	i	i	1.1	i
Cc1ccc(C(=O)N[C@@H](C)CN2C3=NC[C@H](Cc4ccccc4)N3C[C@H]2Cc2ccc(O)cc2)cc1Br	-19	i	i	i	-5.4*	nt
COc1ccc(C(=O)C2CCCN(C3CSCCSC3)C2)c(OC)c1 (centres undefined)	-8	i	i	i	-2.1	i
COc1ccc(C(O)P(=O)(OC(C)C)OC(C)C)cc1 (centres undefined)	-9	i	i	i	-0.08	i
O=C1NC(=O)N(Cc2ccccc2Cl)C(=O)/C1=C/N1CCOCC1	8.0*	i	i	i	-0.82	i
Nc1ccc2nonc2c1[N+](=O)[O-]	-40	i	11*	i	-7.6	i
Clc1ccc2[nH]c3c(c2c1)CCNC3	-10	i	i	i	-0.93	i
COc1ccc(C(=O)C2CCCN(Cc3ccon3)C2)c(OC)c1 (centres undefined)	-4	i	i	i	-1.3	i
C[C@@H]1NCCc2cc(O)c(O)cc21	nt	nt	nt	nt	nt	i
CCOc1ccc(-c2cc(C)[n+](CCc3ccc(OC)c(OC)c3)c(-c3ccc(OCC)cc3)c2)cc1	-28	i	10*	i	-3.2	i
c1ccc2c(c1)CC1CNCc3cccc(c31)S2 (centres undefined)	-8	i	i	i	-8.1*	i
COc1ccc(C(C)=O)cc1CC(C(=O)c1ccc(Br)cc1)N(C)C (centres undefined)	-1	i	i	i	0.07	i
O=c1cccc2n1CC1CC2CN(Cc2cccc(Cl)c2Cl)C1 (centres undefined)	-11	i	i	i	-7.8*	i
